Reference: ChEMBL document CHEMBL1152403, “Synthesis and evaluation of new endomorphin analogues modified at the Pro(2) residue” (Bioorg Med Chem Lett, 2009)
Where a SMILES comes first, the peptide text is derived from it. [ ]: non-standard residue; d: D form. Dha = C=C(N)C(=O)O

Tests used:
Mu-type opioid receptor [1] = target: Mu-type opioid receptor (Rattus norvegicus, UniProt P33535); assay: Displacement of [3H]DAMGO from mu opioid receptor in rat brain membrane by liquid scintillation counting; assay type: cell membranes
Sequence of Mu-type opioid receptor (Rattus norvegicus, UniProt P33535) (P33535 whole entry): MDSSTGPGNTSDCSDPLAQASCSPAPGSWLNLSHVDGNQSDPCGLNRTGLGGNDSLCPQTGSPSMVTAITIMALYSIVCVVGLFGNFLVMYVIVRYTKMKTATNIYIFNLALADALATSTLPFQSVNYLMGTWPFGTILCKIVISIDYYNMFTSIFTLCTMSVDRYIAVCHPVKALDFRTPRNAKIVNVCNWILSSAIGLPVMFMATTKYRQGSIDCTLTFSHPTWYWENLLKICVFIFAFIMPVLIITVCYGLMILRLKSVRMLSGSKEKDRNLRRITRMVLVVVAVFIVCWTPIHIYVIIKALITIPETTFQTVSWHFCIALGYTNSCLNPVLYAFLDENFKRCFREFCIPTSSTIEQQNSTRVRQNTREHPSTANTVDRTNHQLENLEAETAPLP

Rattus norvegicus = organism: Rattus norvegicus; assay: Selectivity ratio of Ki for delta opioid receptor in rat brain membrane to Ki for mu opioid receptor in rat brain membrane; assay type: cell membranes
[2] = target: Delta-type opioid receptor (Rattus norvegicus, UniProt P33533); assay: Displacement of [3H][…] from delta opioid receptor in rat brain membrane by liquid scintillation counting; assay type: cell membranes
Sequence of Delta-type opioid receptor (Rattus norvegicus, UniProt P33533) (P33533 whole entry): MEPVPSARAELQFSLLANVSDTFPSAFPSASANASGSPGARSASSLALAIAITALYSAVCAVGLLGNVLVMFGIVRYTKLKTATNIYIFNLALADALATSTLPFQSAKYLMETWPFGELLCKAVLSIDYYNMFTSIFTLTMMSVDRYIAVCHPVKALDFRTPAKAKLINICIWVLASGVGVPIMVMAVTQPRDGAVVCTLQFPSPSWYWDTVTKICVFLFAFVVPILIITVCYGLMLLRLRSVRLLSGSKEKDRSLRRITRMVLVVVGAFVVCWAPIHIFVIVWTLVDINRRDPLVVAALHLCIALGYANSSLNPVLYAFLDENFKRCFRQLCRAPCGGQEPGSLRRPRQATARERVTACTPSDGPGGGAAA

[3] = target: Delta-type opioid receptor (Mus musculus, UniProt P32300); assay: Agonist activity at delta opioid receptor in mouse vas deference assessed as inhibition of electrically-stimulated contraction; assay type: functional
Sequence of Delta-type opioid receptor (Mus musculus, UniProt P32300) (P32300 whole entry): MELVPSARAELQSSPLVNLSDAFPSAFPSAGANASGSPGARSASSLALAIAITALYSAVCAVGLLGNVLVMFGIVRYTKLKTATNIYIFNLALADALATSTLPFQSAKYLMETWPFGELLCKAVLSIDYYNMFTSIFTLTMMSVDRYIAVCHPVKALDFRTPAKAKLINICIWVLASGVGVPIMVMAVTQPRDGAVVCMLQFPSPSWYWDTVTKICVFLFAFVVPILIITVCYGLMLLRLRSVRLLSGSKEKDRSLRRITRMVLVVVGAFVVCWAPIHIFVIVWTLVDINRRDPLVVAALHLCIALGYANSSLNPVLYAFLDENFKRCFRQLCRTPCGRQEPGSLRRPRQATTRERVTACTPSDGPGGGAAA
Method in brief: (§1)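 Isolated-tissue bioassay of inhibition of electrically evoked contraction (MVD for δ, GPI/LMMP for μ). IC50 is the mean of at least four experiments. IC50, relative potency and standard errors were obtained by fitting the data to the Hill equation by computerized non-linear least squares.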

Mu-type opioid receptor [4] = target: Mu-type opioid receptor (Cavia porcellus, UniProt P97266); assay: Agonist activity at mu opioid receptor in guinea pig ileum assessed as inhibition of electrically-stimulated contraction; assay type: functional, tissue-based; method in brief: as §1
Sequence of Mu-type opioid receptor (Cavia porcellus, UniProt P97266) (P97266 whole entry): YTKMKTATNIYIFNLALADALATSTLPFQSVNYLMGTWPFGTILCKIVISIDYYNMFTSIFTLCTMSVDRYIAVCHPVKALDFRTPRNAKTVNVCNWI

[5] = target: Delta-type opioid receptor (Mus musculus) (UniProt P32300); assay: Agonist activity at delta opioid receptor in mouse vas deference assessed as inhibition of electrically-stimulated contraction at 1 uM; assay type: functional
Sequence of Delta-type opioid receptor (Mus musculus) (P32300 whole entry): as the sequence (P32300 whole entry) above

Row | SMILES | Ki (Mu-type opioid receptor [1]) [nM] | Ratio Ki (Rattus norvegicus) | Ki [2] [µM] | IC50 [3] [µM] | IC50 (Mu-type opioid receptor [4]) [µM] | inhibition [5] [%]
1 | NC(=O)[C@H](Cc1ccccc1)NC(=O)[C@H](Cc1c[nH]c2ccccc12)NC(=O)[C@@H]1CCN1C(=O)[C@@H](N)Cc1ccc(O)cc1 | 2.3 | 1500 | 3.5 |  |  | 
2 | NC(=O)[C@H](Cc1ccccc1)NC(=O)[C@H](Cc1ccccc1)NC(=O)[C@@H]1C=CCN1C(=O)[C@@H](N)Cc1ccc(O)cc1 | 6.5 |  |  | 70 | 14 | 
3 | NC(=O)[C@H](Cc1ccccc1)NC(=O)[C@H](Cc1ccccc1)NC(=O)C1CN(C(=O)[C@@H](N)Cc2ccc(O)cc2)C1 | 210 | 32 | 6.9 |  |  | 13
4 | C=C(NC(=O)[C@@H](N)Cc1ccc(O)cc1)C(=O)N[C@@H](Cc1ccccc1)C(=O)N[C@@H](Cc1ccccc1)C(N)=O (H-Y[Dha]FF-NH2) | 34 | 21 | 0.71 |  |  | 
5 | NC(=O)[C@H](Cc1ccccc1)NC(=O)[C@H](Cc1c[nH]c2ccccc12)NC(=O)C1CN(C(=O)[C@@H](N)Cc2ccc(O)cc2)C1 | 34 | 1.2 | 0.04 |  |  | 
6 | NC(=O)[C@H](Cc1ccccc1)NC(=O)[C@H](Cc1ccccc1)NC(=O)[C@@H]1CCN1C(=O)[C@@H](N)Cc1ccc(O)cc1 | 5.6 | 920 | 5.1 |  |  | 
